Results published in ChEMBL document CHEMBL3085765, “The synthesis, antiviral, cytostatic and cytotoxic evaluation of a new series of acyclonucleotide analogues with a 1,2,3-triazole linker” (Eur J Med Chem, 2013).

Key:
Format in all cases: functional, cell-based
CCRF-CEM = assay: Cytostatic activity against human CEM cells after 3 days by coulter ZI particle counting analysis; details: 72 h
Summary of the method: (§1)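 Cells seeded in 96-well plates and grown with or without serial dilutions of compound, 2 days for L1210 and 3 days for CEM and HeLa. IC50 taken as concentration inhibiting cell proliferation by 50%.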

L1210 = assay: Cytostatic activity against mouse L1210 cells after 2 days by coulter ZI particle counting analysis; details: L1210, 48 h; summary of the method: as §1
HeLa = assay: Cytostatic activity against human HeLa cells after 3 days by coulter ZI particle counting analysis; details: 72 h; summary of the method: as §1

| IC50 (CCRF-CEM) [µM] | IC50 (L1210) [µM] | IC50 (HeLa) [µM] | Structure (SMILES) |
| --- | --- | --- | --- |
| > 200 | > 200 | > 200 | CCOP(=O)(Cn1cc(Cn2ccccc2=O)nn1)OCC |
| > 200 | > 200 | > 200 | CCOP(=O)(CCCCn1cc(Cn2c(Cl)nc3c2c(=O)n(C)c(=O)n3C)nn1)OCC |
| > 200 | > 200 | > 200 | CCOP(=O)(CCCCn1cc(Cn2ccccc2=O)nn1)OCC |
| > 200 | > 200 | > 200 | CCOP(=O)(CCCn1cc(Cn2c(=O)c3c(ncn3C)n(C)c2=O)nn1)OCC |
| > 200 | > 200 | > 200 | CCOP(=O)(OCC)C(O)CCn1cc(Cn2cc(C)c(=O)[nH]c2=O)nn1 (centres undefined) |
| > 200 | > 200 | > 200 | O=C(c1ccccc1)n1c(=O)c2ccccc2n(Cc2cn(CCCP(=O)(O)O)nn2)c1=O |
| > 200 | > 200 | > 200 | O=C(c1ccccc1)n1c(=O)ccn(Cc2cn(CCCP(=O)(O)O)nn2)c1=O |
| 72 | > 200 | > 200 | CCOP(=O)(CC(O)Cn1cc(Cn2c(=O)n(C(=O)c3ccccc3)c(=O)c3ccccc32)nn1)OCC (centres undefined) |
| > 200 | > 200 | > 200 | CCOP(=O)(Cn1cc(Cn2c(Cl)nc3c2c(=O)n(C)c(=O)n3C)nn1)OCC |
| > 200 | > 200 | > 200 | CCOP(=O)(CCn1cc(Cn2ccccc2=O)nn1)OCC |
| > 200 | > 200 | 159 | CCOP(=O)(CCn1cc(Cn2c(=O)c3c(ncn3C)n(C)c2=O)nn1)OCC |
| > 200 | > 200 | > 200 | CCOP(=O)(OCC)C(O)CCn1cc(Cn2c(=O)c3c(ncn3C)n(C)c2=O)nn1 (centres undefined) |
| > 200 | > 200 | > 200 | CCOP(=O)(CCCCn1cc(Cn2cnc3c(N)ncnc32)nn1)OCC |
| > 200 | > 200 | > 200 | CCOP(=O)(OCC)C(O)Cn1cc(Cn2c(=O)c3c(ncn3C)n(C)c2=O)nn1 (centres undefined) |
| > 200 | > 200 | > 200 | CCOP(=O)(CCCCn1cc(Cn2ccc(NC(C)=O)nc2=O)nn1)OCC |
| 24.7 | > 200 | 172 | CCOP(=O)(CCCCn1cc(Cn2cnc3cc(C)c(C)cc32)nn1)OCC |
| > 200 | > 200 | > 200 | CCOP(=O)(CCCCn1cc(Cn2cnc3c2c(=O)n(C)c(=O)n3C)nn1)OCC |
| > 200 | > 200 | > 200 | CCOP(=O)(OCC)C(O)Cn1cc(Cn2ncc(=O)[nH]c2=O)nn1 (centres undefined) |
| 14 | 189 | 101 | CCOP(=O)(CCCn1cc(Cn2cnc3cc(C)c(C)cc32)nn1)OCC |
| > 200 | > 200 | > 200 | CCOP(=O)(OCC)C(O)CCn1cc(Cn2cnc3c2c(=O)n(C)c(=O)n3C)nn1 (centres undefined) |
| > 200 | > 200 | > 200 | CCOP(=O)(CCCCn1cc(Cn2cc(C)c(=O)[nH]c2=O)nn1)OCC |

| IC50 (CCRF-CEM) [µM] | IC50 (L1210) [µM] | IC50 (HeLa) [µM] | Structure (SMILES) |
| --- | --- | --- | --- |
| > 200 | > 200 | > 200 | CCOP(=O)(CC(O)Cn1cc(Cn2c(Cl)nc3c2c(=O)n(C)c(=O)n3C)nn1)OCC (centres undefined) |
| > 200 | > 200 | > 200 | CCOP(=O)(Cn1cc(Cn2cnc3c2c(=O)n(C)c(=O)n3C)nn1)OCC |
| > 200 | > 200 | > 200 | CCOP(=O)(CCn1cc(Cn2ncc(=O)[nH]c2=O)nn1)OCC |
| > 200 | > 200 | > 200 | CCOP(=O)(OCC)C(O)Cn1cc(Cn2ccccc2=O)nn1 (centres undefined) |
| > 200 | > 200 | > 200 | CCOP(=O)(CC(O)Cn1cc(Cn2c(=O)c3c(ncn3C)n(C)c2=O)nn1)OCC (centres undefined) |
| > 200 | > 200 | > 200 | CCOP(=O)(OCC)C(O)CCn1cc(Cn2c(Cl)nc3c2c(=O)n(C)c(=O)n3C)nn1 (centres undefined) |
| > 200 | > 200 | > 200 | CCOP(=O)(CCCCn1cc(Cn2ccc(=O)[nH]c2=O)nn1)OCC |
| > 200 | > 200 | > 200 | CCOP(=O)(OCC)C(O)CCn1cc(Cn2ccc(NC(C)=O)nc2=O)nn1 (centres undefined) |
| ≥ 77 | > 200 | > 200 | CCOP(=O)(OCC)C(O)Cn1cc(Cn2c(=O)n(C(=O)c3ccccc3)c(=O)c3ccccc32)nn1 (centres undefined) |
| > 200 | > 200 | > 200 | Nc1ncnc2c1ncn2Cc1cn(CCCCP(=O)(O)O)nn1 |
| > 200 | > 200 | > 200 | Cn1c(=O)c2c(ncn2Cc2cn(CC(O)P(=O)(O)O)nn2)n(C)c1=O (centres undefined) |
| 78 | > 200 | ≥ 150 | CCOP(=O)(CC(O)Cn1cc(Cn2cnc3cc(C)c(C)cc32)nn1)OCC (centres undefined) |
| > 200 | > 200 | > 200 | CCOP(=O)(Cn1cc(Cn2ncc(=O)[nH]c2=O)nn1)OCC |
| 23.4 | ≥ 200 | > 200 | CCOP(=O)(CCn1cc(Cn2cnc3cc(C)c(C)cc32)nn1)OCC |
| > 200 | > 200 | > 200 | CCOP(=O)(CCCn1cc(Cn2c(Cl)nc3c2c(=O)n(C)c(=O)n3C)nn1)OCC |
| > 200 | > 200 | > 200 | Cc1cn(Cc2cn(CCCCP(=O)(O)O)nn2)c(=O)[nH]c1=O |
| > 200 | > 200 | > 200 | CCOP(=O)(OCC)C(O)CCn1cc(Cn2ccc(=O)[nH]c2=O)nn1 (centres undefined) |
| > 200 | > 200 | > 200 | Cn1c(=O)c2c(nc(Cl)n2Cc2cn(CCCP(=O)(O)O)nn2)n(C)c1=O |
| > 200 | > 200 | > 200 | CCOP(=O)(CCCn1cc(Cn2ccccc2=O)nn1)OCC |
| > 200 | > 200 | > 200 | CCOP(=O)(OCC)C(O)CCn1cc(Cn2ncc(=O)[nH]c2=O)nn1 (centres undefined) |
| > 200 | > 200 | > 200 | CCOP(=O)(OCC)C(O)Cn1cc(Cn2cnc3c2c(=O)n(C)c(=O)n3C)nn1 (centres undefined) |

| IC50 (CCRF-CEM) [µM] | IC50 (L1210) [µM] | IC50 (HeLa) [µM] | Structure (SMILES) |
| --- | --- | --- | --- |
| > 200 | > 200 | > 200 | Cc1cc2ncn(Cc3cn(CCCP(=O)(O)O)nn3)c2cc1C |
| 70 | > 200 | > 200 | CCOP(=O)(OCC)C(O)CCn1cc(Cn2c(=O)n(C(=O)c3ccccc3)c(=O)c3ccccc32)nn1 (centres undefined) |
| > 200 | > 200 | > 200 | CCOP(=O)(CCCCn1cc(Cn2c(=O)c3c(ncn3C)n(C)c2=O)nn1)OCC |
| > 200 | > 200 | > 200 | CCOP(=O)(CCn1cc(Cn2cnc3c2c(=O)n(C)c(=O)n3C)nn1)OCC |
| > 200 | > 200 | > 200 | CCOP(=O)(CC(O)Cn1cc(Cn2ccccc2=O)nn1)OCC (centres undefined) |
| ≥ 72 | > 200 | ≥ 89 | CCOP(=O)(Cn1cc(Cn2c(=O)n(C(=O)c3ccccc3)c(=O)c3ccccc32)nn1)OCC |
| > 200 | > 200 | ≥ 149 | CCOP(=O)(Cn1cc(Cn2c(=O)c3c(ncn3C)n(C)c2=O)nn1)OCC |
| 97 | > 200 | 42 | CCOP(=O)(Cn1cc(Cn2cnc3cc(C)c(C)cc32)nn1)OCC |
| > 200 | > 200 | > 200 | CCOP(=O)(CCCn1cc(Cn2cnc3c2c(=O)n(C)c(=O)n3C)nn1)OCC |
| > 200 | > 200 | > 200 | O=c1ccn(Cc2cn(CCCCP(=O)(O)O)nn2)c(=O)[nH]1 |
| > 200 | > 200 | > 200 | CCOP(=O)(CC(O)Cn1cc(Cn2ncc(=O)[nH]c2=O)nn1)OCC (centres undefined) |
| > 200 | > 200 | > 200 | CCOP(=O)(OCC)C(O)Cn1cc(Cn2cnc3cc(C)c(C)cc32)nn1 (centres undefined) |
| > 200 | > 200 | > 200 | CCOP(=O)(OCC)C(O)CCn1cc(Cn2ccccc2=O)nn1 (centres undefined) |
| > 200 | > 200 | 200 | CCOP(=O)(CCn1cc(Cn2c(Cl)nc3c2c(=O)n(C)c(=O)n3C)nn1)OCC |
| 163 | > 200 | > 200 | CCOP(=O)(OCC)C(O)CCn1cc(Cn2cnc3cc(C)c(C)cc32)nn1 (centres undefined) |
| > 200 | > 200 | > 200 | CCOP(=O)(CCCn1cc(Cn2ncc(=O)[nH]c2=O)nn1)OCC |
| > 200 | > 200 | > 200 | CCOP(=O)(OCC)C(O)Cn1cc(Cn2c(Cl)nc3c2c(=O)n(C)c(=O)n3C)nn1 (centres undefined) |
| > 200 | > 200 | > 200 | CCOP(=O)(CCCCn1cc(Cn2ncc(=O)[nH]c2=O)nn1)OCC |
| > 200 | > 200 | > 200 | CCOP(=O)(CC(O)Cn1cc(Cn2cnc3c2c(=O)n(C)c(=O)n3C)nn1)OCC (centres undefined) |

| Structure (SMILES) | IC50 (CCRF-CEM) [µM] | IC50 (L1210) [µM] | IC50 (HeLa) [µM] |
| --- | --- | --- | --- |
| CCOP(=O)(OCC)C(O)CCn1cc(Cn2cc(C(C)=O)c3ccccc32)nn1 (centres undefined) | 100 | 124 | > 200 |
| CCOP(=O)(Cn1cc(Cn2cc(C(C)=O)c3ccccc32)nn1)OCC | 2.78 | 72 | 11 |
| CCOP(=O)(CCCn1cc(Cn2cc(C(C)=O)c3ccccc32)nn1)OCC | 4.54 | 164 | 19 |
| CCOP(=O)(CCn1cc(Cn2cc(C(C)=O)c3ccccc32)nn1)OCC | 11.4 | 197 | 18 |
| CCOP(=O)(OCC)C(O)Cn1cc(Cn2cc(C(C)=O)c3ccccc32)nn1 (centres undefined) | 21 | > 200 | > 200 |
| CCOP(=O)(CCCCn1cc(Cn2cc(C(C)=O)c3ccccc32)nn1)OCC | 12 | 200 | > 200 |
| CCOP(=O)(CC(O)Cn1cc(Cn2cc(C(C)=O)c3ccccc32)nn1)OCC (centres undefined) | 43 | > 200 | 97 |
